# Reference: ChEMBL document CHEMBL1131088 (J Med Chem, 1998)
# pIC50: −log10 of the molar value.
# Tests used:
# Mus musculus [1] = organism: Mus musculus; assay: In vitro inhibitory activity against murine antibody response to T-cell independent B-cell antigen TNP-LPS (type I); assay type: functional
# Procedure, shortened: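 C57Bl/6 nu/nu and C57Bl/6 spleen cells, 2 × 10⁵/well in duplicate, IMDM-ATL + 10% FCS with serial drug dilutions and optimal TNP-LPS, 4 days at 37 °C. Pooled supernatants went to ELISA on BSA-DNP plates, developed with biotin anti-mouse IgM, streptavidin-alkaline phosphatase and pNPP, read at 405/490 nm. % inhibition was taken relative to unstimulated (low) and stimulated (high) controls.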
# [2] = target: Dihydroorotate dehydrogenase (quinone), mitochondrial (Homo sapiens, UniProt Q02127); assay: In vitro inhibitory activity against human dihydroorotate dehydrogenase (DHODH)
# Sequence of Dihydroorotate dehydrogenase (quinone), mitochondrial (Q02127 whole entry): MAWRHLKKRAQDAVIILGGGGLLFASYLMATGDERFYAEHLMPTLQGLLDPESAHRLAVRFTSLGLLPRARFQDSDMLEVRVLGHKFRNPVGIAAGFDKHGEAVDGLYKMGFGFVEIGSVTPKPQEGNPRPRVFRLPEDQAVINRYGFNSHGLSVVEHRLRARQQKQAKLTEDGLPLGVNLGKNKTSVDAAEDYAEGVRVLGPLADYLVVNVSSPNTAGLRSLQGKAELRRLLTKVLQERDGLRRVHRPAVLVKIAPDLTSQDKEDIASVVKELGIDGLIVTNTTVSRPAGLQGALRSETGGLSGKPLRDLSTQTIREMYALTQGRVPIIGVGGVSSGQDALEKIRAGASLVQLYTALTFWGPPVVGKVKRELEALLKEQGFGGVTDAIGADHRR
# Jurkat = assay: In vitro inhibitory activity against Jurkat cell proliferation; assay type: functional, cell-based; settings: Homo sapiens
# Procedure, shortened: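 Human Jurkat T cells kept in FCS-supplemented RPMI; 5 × 10⁴ cells/well cultured 2 days in 200 μL RPMI with test compound. Proliferation read as [³H]thymidine incorporation at the end of culture.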
# Mus musculus [3] = organism: Mus musculus; assay: In vitro inhibitory activity against mouse mixed lymphocyte reaction (MLR); assay type: functional
# Procedure, shortened: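 Equal numbers of C57Bl/6 (H-2^b) and CBA/2 (H-2^k) spleen cells mixed; 4 × 10⁵ cells/well with serial dilutions (DMSO/water) in 200 μL complete RPMI, 4 days, 37 °C, 5% CO₂. Proliferation by [³H]thymidine incorporation.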
pIC50 (Mus musculus [1]),pIC50 [2],pIC50 (Jurkat),pIC50 (Mus musculus [3]),SMILES
4.46,4.65,–,–,Cc1n[nH]c(Nc2c(F)cc(F)cc2F)c1C#N
4.76,< 4.30,4.39,4.69,C/C(=N\N)c1c(C)n[nH]c1Nc1ccc(C(F)(F)F)cc1
4.49,< 4.30,–,–,N#Cc1c(-c2ccccc2)n[nH]c1Nc1ccc(C(F)(F)F)cc1
4.83,< 4.30,< 4.30,5.43,N#Cc1c(Nc2ccc(C(F)(F)F)cc2)n[nH]c1N
4.84,4.65,4.37,4.73,Cc1n[nH]c(Nc2ccc(C(F)(F)F)cc2)c1C
5.04,4.71,< 4.30,5.13,Cc1n[nH]c(Nc2ccc(F)cc2)c1C#N
5.28,5.59,< 4.30,5.68,Cc1n[nH]c(Nc2ccc(C(F)(F)F)cc2)c1C#N
4.86,5.21,4.51,5.47,FC(F)(F)c1ccc(Nc2[nH]nc3c2CCCC3)cc1
4.55,< 4.30,4.79,5.17,Cc1n[nH]c(Nc2cc(C(F)(F)F)cc(C(F)(F)F)c2)c1C#N
5.24,< 4.30,< 4.30,5.28,CC(C)(C)c1[nH]nc(Nc2ccc(C(F)(F)F)cc2)c1C#N
< 4.30,< 4.30,–,–,N#Cc1c(-c2ccco2)n[nH]c1Nc1ccc(C(F)(F)F)cc1
4.51,5.44,4.91,5.12,Cc1n[nH]c(Nc2ccc(C(C)(C)C)cc2)c1C#N
4.57,< 4.30,–,–,N#Cc1c(-c2cccnc2)n[nH]c1Nc1ccc(C(F)(F)F)cc1
< 4.30,4.92,–,–,Cc1ccc(Nc2[nH]nc(C)c2C#N)cc1
4.78,5.19,4.75,5.07,O=C1CCCc2n[nH]c(Nc3ccc(C(F)(F)F)cc3)c21
5.33,5.40,< 4.30,5.51,CC(C)c1n[nH]c(Nc2ccc(C(F)(F)F)cc2)c1C#N
4.67,5.57,–,–,Cc1n[nH]c(Nc2ccc(C(F)(F)F)cc2)c1CO
< 4.30,< 4.30,–,–,Cc1n[nH]c(Nc2ccccc2C(F)(F)F)c1C#N
4.72,< 4.30,< 4.30,4.63,Cc1n[nH]c(N(C)c2ccc(C(F)(F)F)cc2)c1C#N

pIC50 (Mus musculus [1]),pIC50 [2],pIC50 (Jurkat),pIC50 (Mus musculus [3]),SMILES
4.77,< 4.30,< 4.30,4.39,Cc1n[nH]c(NCc2ccc(C(F)(F)F)cc2)c1C#N
< 4.30,< 4.30,–,–,N#Cc1c(Nc2ccc(C(F)(F)F)cc2)n[nH]c1O
4.64,< 4.30,4.33,4.79,Cc1nn(C)c(Nc2ccc(C(F)(F)F)cc2)c1C#N
4.94,5.49,< 4.30,5.22,Cc1n[nH]c(Nc2ccc(C#N)cc2)c1C#N
4.53,< 4.30,–,–,Cc1n[nH]c(Nc2ccc(C(F)(F)F)cc2)c1-c1ccccc1
< 4.30,< 4.30,< 4.30,< 4.30,Cc1n[nH]c(Nc2ccccc2)c1C#N
5.19,5.05,< 4.30,5.37,Cc1n[nH]c(Nc2ccc([N+](=O)[O-])cc2)c1C#N
< 4.30,< 4.30,–,–,Cc1n[nH]c(Nc2cccc(C(F)(F)F)c2)c1C#N
5.29,–,4.38,5.13,Cc1oncc1C(=O)Nc1ccc(C(F)(F)F)cc1 [LEFLUNOMIDE]
< 4.30,< 4.30,–,–,Cc1n[nH]c(Nc2ccc(N)cc2)c1C#N
4.65,< 4.30,4.50,5.54,N#Cc1c(C2CCCC2)n[nH]c1Nc1ccc(C(F)(F)F)cc1
< 4.30,< 4.30,–,–,N#Cc1c(-c2cccs2)n[nH]c1Nc1ccc(C(F)(F)F)cc1
4.87,< 4.30,4.97,5.44,N#Cc1c(-c2ccncc2)n[nH]c1Nc1ccc(C(F)(F)F)cc1
4.58,4.78,< 4.30,4.78,Cc1cc(Nc2ccc(C(F)(F)F)cc2)[nH]n1
4.68,< 4.30,–,–,Cc1n[nH]c(Nc2ccc(C(F)(F)F)c(Br)c2)c1C#N
4.62,< 4.30,–,–,CCOC(=O)c1c(C)n[nH]c1Nc1ccc(C(F)(F)F)cc1
4.77,< 4.30,4.41,5.12,CCNc1[nH]nc(Nc2ccc(C(F)(F)F)cc2)c1C#N
–,–,< 5.00,–,C/C=C/C[C@@H](C)[C@@H](O)[C@H]1C(=O)N[C@@H](CC)C(=O)N(C)CC(=O)N(C)[C@@H](CC(C)C)C(=O)N[C@@H](C(C)C)C(=O)N(C)[C@@H](CC(C)C)C(=O)N[C@@H](C)C(=O)N[C@H](C)C(=O)N(C)[C@@H](CC(C)C)C(=O)N(C)[C@@H](CC(C)C)C(=O)N(C)[C@@H](C(C)C)C(=O)N1C [CYCLOSPORINE]

SMILES,pIC50 (Mus musculus [1]),pIC50 [2],pIC50 (Jurkat),pIC50 (Mus musculus [3])
Cc1n[nH]c(Nc2ccc(OC(F)(F)F)cc2)c1C#N,4.70,6.30,4.79,6.35
